Experimental data taken from ChEMBL document CHEMBL1134641, “Progress toward the development of a safe and effective agent for treating reentrant cardiac arrhythmias: synthesis and evaluation of ibutilide analogues with enhanced metabolic stability and diminished proarrhythmic potential” (2001).

Key:
Canis familiaris [1] = assay: Ventricular MAPD90 measured in canine 24-h Infarction model at an cumulative intravenous dose of 0.24 uM/kg; format: functional, Canis lupus familiaris, Heart
Summary of the method: (§1)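 Dogs 24 h after two-stage LAD ligation. Compound in saline given iv in sequential doses (cumulative 0.24, 0.72, 2.4 µmol/kg); saline controls then given a single 2.4 µmol/kg iv dose. HR, IVR, BP, QT, spontaneous arrhythmias/min, ERPs and MAPD90 measured at baseline and 15 min after each dose. Means ± SEM, paired t-test, p≤0.05.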

Canis familiaris [2] = assay: Blood pressure measured in canine 24-h Infarction model at an cumulative intravenous dose of 0.24 uM/kg; format: functional, Canis lupus familiaris
Summary of the method: (§2)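 Male mongrel dogs (16-22 kg) with LAD permanently ligated in two stages; studied 24 h later. […] given IV in sequential doses to cumulative 0.24, 0.72, 2.4 µmol/kg. Saline controls (n=8) received vehicle, then a single IV 2.4 µmol/kg dose at the end. Measurements taken at baseline and 15 min after each dose. Means ± SEM, paired t-test, p ≤ 0.05.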

Canis familiaris [3] = assay: QT interval measured in canine just after inducing atrial flutter (AFL) termination by the compound at a dose of 7.2 uM/kg; format: functional, Canis lupus familiaris, Heart
Summary of the method: (§3)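 Conscious, sling-restrained dogs with chronically implanted electrodes, studied after 2 weeks of recovery. Sustained AFL (>5 min) induced. Compound in saline given iv every 5 min to cumulative 0.024-12.0 µmol/kg. At AFL termination, HR, QT (paced cycle length 300 ms), AERP and VERP measured. Measurements then taken 3 min after each further dose. Significance p≤0.05 vs baseline.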

Canis familiaris [4] = assay: Blood pressure measured in canine 24-h Infarction model at an cumulative intravenous dose of 0.72 uM/kg; format: functional, Canis lupus familiaris; summary of the method: as §2
Canis familiaris [5] = assay: QT interval measured in canine just after inducing atrial flutter (AFL) termination by the compound at a dose of 2.4 uM/kg; format: functional, Canis lupus familiaris, Heart; summary of the method: as §3
Canis familiaris [6] = assay: Atrial effective refractory period (AERP) measured in canine just after inducing atrial flutter (AFL) termination by the compound at a dose of 9.6 uM/kg; format: functional, Canis lupus familiaris, Heart
Canis familiaris [7] = assay: Number of canine in which arrhythmias could not be induced at an cumulative intravenous dose of 0.72 uM/kg; format: functional, Canis lupus familiaris
Summary of the method: (§4)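 Male mongrel dogs (16-22 kg) with LAD ligated in two stages, studied 24 h later. Programmed electrical stimulation at baseline and 15 min after each iv dose in saline (cumulative 0.24, 0.72, 2.4 µmol/kg). Saline controls then received a single 2.4 µmol/kg iv dose. Responses scored as NI (≤15 beats), NSVT (>15 beats, ends within 30 s), SVT (>30 s, needing pacing or cardioversion) or VF. A positive response was repeated.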

Canis familiaris [8] = assay: Ventricular effective refractory (VEPR) period measured in canine 24-h Infarction model at a single intravenous dose of 2.4 uM/kg; format: functional, Canis lupus familiaris, Heart; summary of the method: as §1
Canis familiaris [9] = assay: Number of canine in which nonsustained ventricular tachycardia (NSVT) was observed in PES-induced arrhythmias at an cumulative intravenous dose of 2.4 uM/kg; format: functional, Canis lupus familiaris, Cardiac ventricle; summary of the method: as §4
Canis familiaris [10] = assay: Number of canine in which ventricular fibrillation (VF) was observed in PES-induced arrhythmias at an cumulative intravenous dose of 0.24 uM/kg; format: functional, Canis lupus familiaris, Cardiac ventricle; summary of the method: as §4
Canis familiaris [11] = assay: Atrial effective refractory period (AEPR) measured in canine 24-h Infarction model at an cumulative intravenous dose of 2.4 uM/kg; format: functional, Canis lupus familiaris, Cardiac atrium; summary of the method: as §2
Canis familiaris [12] = assay: QT interval measured in canine 24-h Infarction model at an cumulative intravenous dose of 0.24 uM/kg; format: functional, Canis lupus familiaris; summary of the method: as §1
Canis familiaris [13] = assay: Heart rate measured in canine 24-h Infarction model at an cumulative intravenous dose of 0.24 uM/kg; format: functional, Canis lupus familiaris; summary of the method: as §2
Canis familiaris [14] = assay: Number of canine in which arrhythmias could not be induced at an single intravenous dose of 2.4 uM/kg; format: functional, Canis lupus familiaris; summary of the method: as §4
Canis familiaris [15] = assay: QT interval measured in canine just after inducing atrial flutter (AFL) termination by the compound at a dose of 1.2 uM/kg; format: functional, Canis lupus familiaris, Heart; summary of the method: as §3
Canis familiaris [16] = assay: Heart Rate measured in canine just after inducing atrial flutter (AFL) termination by the compound at a dose of 2.4 uM/kg; format: functional, Canis lupus familiaris
Canis familiaris [17] = assay: Ventricular effective refractory (VEPR) period measured in canine 24-h Infarction model at an cumulative intravenous dose of 0.24 uM/kg; format: functional, Canis lupus familiaris, Heart
Summary of the method: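 Male mongrel dogs (16-22 kg) with LAD permanently ligated in two stages, studied 24 h after ligation. Compound given in saline (6.0 µmol/mL) as sequential intravenous doses to reach cumulative 0.24, 0.72 and 2.4 µmol/kg. VERP and other measurements taken at baseline and 15 min after each dose. Saline-dosed dogs served as controls. Results are means ± SEM, paired t-test, p ≤ 0.05.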

Canis familiaris [18] = assay: Number of canine in which arrhythmias could not be induced at an cumulative intravenous dose of 0.24 uM/kg; format: functional, Canis lupus familiaris; summary of the method: as §4
Canis familiaris [19] = assay: Atrial effective refractory period (AEPR) measured in canine 24-h Infarction model at a single intravenous dose of 2.4 uM/kg; format: functional, Canis lupus familiaris, Cardiac atrium; summary of the method: as §2
Canis familiaris [20] = assay: Atrial effective refractory period (AERP) measured in canine just after inducing atrial flutter (AFL) termination by the compound at a dose of 4.8 uM/kg; format: functional, Canis lupus familiaris, Heart
Canis familiaris [21] = assay: Ventricular effective refractory period ([…]) measured in canine just after inducing atrial flutter (AFL) termination by the compound at a dose of 4.8 uM/kg; format: functional, Canis lupus familiaris, Heart
Summary of the method: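 Conscious dogs, loosely restrained in a sling, with exteriorized electrode leads, studied 2 weeks after instrumentation. AFL was induced and counted as sustained if it lasted 5 min. Compound in saline given intravenously every 5 min to cumulative 0.024-12.0 µmol/kg. VERP was measured at AFL termination and 3 min after each dose. Results are means ± SEM versus baseline, p ≤ 0.05.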

Canis familiaris [22] = assay: QT interval measured in canine just after inducing atrial flutter (AFL) termination by the compound at a dose of 4.8 uM/kg; format: functional, Canis lupus familiaris, Heart; summary of the method: as §3
Canis familiaris [23] = assay: QT interval measured in canine just after inducing atrial flutter (AFL) termination by the compound at a dose of 0.24 umol/kg; format: functional, Canis lupus familiaris, Heart
Canis familiaris [24] = assay: Idioventricular heart rate (IVR) measured in canine 24-h Infarction model at an cumulative intravenous dose of 0.72 uM/kg; format: functional, Canis lupus familiaris; summary of the method: as §2

With CCN(CCCCCC(C)(C)F)CCC[C@H](O)c1ccc(NS(C)(=O)=O)cc1.O=C(O)/C=C/C(=O)O as the compound, how does the “Ventricular MAPD90” value (Canis familiaris [1]) read?
The value was 162 ms.

What about the BP (Canis familiaris [2]) of the same compound?
The BP was 112 mmHg.

What about the QT interval (Canis familiaris [3]) of the same compound?
The QT interval was 205 ms.

What about the BP (Canis familiaris [4]) of the same compound?
Its BP is 115 mmHg.

What about the QT interval (Canis familiaris [5]) of the same compound?
Its QT interval is 213 ms.

What about the AERP (Canis familiaris [6]) of the same compound?
The AERP was 165 ms.

What about the No. of canine (Canis familiaris [7]) of the same compound?
Its No. of canine is 9.

And the VERP (Canis familiaris [8])?
Its VERP is 180 ms.

What about the No. of canine (Canis familiaris [9]) of the same compound?
Its No. of canine is 1.

And the No. of canine (Canis familiaris [10])?
Its No. of canine is 0.

And the AERP (Canis familiaris [11])?
Its AERP is 194 ms.

And the QT interval (Canis familiaris [12])?
The QT interval was 211 ms.

And the HR (Canis familiaris [13])?
Its HR is 155 beats min-1.

What about the No. of canine (Canis familiaris [14]) of the same compound?
The No. of canine was 7.

And the QT interval (Canis familiaris [15])?
The QT interval was 212 ms.

And the HR (Canis familiaris [16])?
The HR was 113 beats min-1.

What about the VERP (Canis familiaris [17]) of the same compound?
Its VERP is 162 ms.

What about the No. of canine (Canis familiaris [18]) of the same compound?
Its No. of canine is 8.

What about the AERP (Canis familiaris [19]) of the same compound?
The AERP was 179 ms.

And the AERP (Canis familiaris [20])?
Its AERP is 166 ms.

What about the VERP (Canis familiaris [21]) of the same compound?
The VERP was 142 ms.

What about the QT interval (Canis familiaris [22]) of the same compound?
Its QT interval is 207 ms.

What about the QT interval (Canis familiaris [23]) of the same compound?
Its QT interval is 196 ms.

What about the IVR (Canis familiaris [24]) of the same compound?
The IVR was 130 beats min-1.
